ABCB6 inh MLPCN – inhibitors of human ABC transporter ABCB6 | Q9NP58 | AID 602162 | 0.19% of 360,000 active | K562-ABCB6 porphyrin accumulation, flow cytometry, 1 h; hits give low values | fluorescence ratio to DMSO, % at 10 µM;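 active = fluorescence ratio to DMSO below 75%, the collection mean minus 3 SD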;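 also: signal is porphyrin accumulated inside mitochondria; lower ratio means ABCB6 inhibition with less porphyrin fluorescence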
hiPSC survival – enhancers of human iPSC single-cell survival | AID 602274 | survival enhancement, % at 20 µM | 0.044% of 360,000 active | hiPSC single-cell survival, ATPlite luminescence; 100% = ROCK inhibitor wells, 0% = DMSO; in the data active = survival enhancement above about 18%;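 also: cells exposed to compounds for 16 hours before the ATP read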
FAS TE block – FAS thioesterase (human) inhibition. recombinant FAS-TE, OMFH fluorogenic substrate, fluorescence endpoint. 0.67% of 360,000 active. P49327. inhibition, % at 15 µM. AID 602261;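 active = compounds whose normalised, plate-corrected inhibition of enzyme fluorescence in the single-dose primary screen is 50% or more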
SENP1 inh – SENP1 (human) catalytic domain inhibition | recombinant SENP1 catalytic domain, CyPet-SUMO1-YPet FRET cleavage | inhibition, % at 10 µM | 0.21% of 360,000 active;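 active = inhibition at least 30% at 10 µM, raw YFP signal under a set limit, fluorescence ratio 0.5 to 1.5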
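material = recombinant human SENP1 catalytic domain, His6-tagged | quantity = 20 pM enzyme | reagent = 25 nM SUMO1 FRET substrate | compound dosing = 10 µM single point, 0.5% DMSO | timing = 50 min enzyme reaction, room temperature, light-protected | detection = FRET, CFP and YFP emission | control set = no-enzyme low, enzyme-DMSO high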
FAS-TE conf – confirmation of human fatty acid synthase thioesterase inhibitors; 45% of 2,300 active; inhibition, % at 15 µM; AID 624325; shares compounds with FAS TE block; recombinant FAS-TE, OMFH fluorogenic substrate, fluorescence;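 active = compounds inhibiting the enzyme by at least 50% at 15 µM in any one of the replicates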
A number is an active result; - = inactive; . = no result given. Only some compounds are listed: those with a hit (about 1.1% of all), similar ones and a draw of the others.

SMILES	ABCB6 inh MLPCN	hiPSC survival	FAS TE block	SENP1 inh	FAS-TE conf
CCNc1ccc(S(=O)(=O)N(C)C)cc1NCC(=O)Nc1ccc(F)c(Cl)c1	-	-	58	-	39
CCOc1ncccc1C(=O)Nc1ccc(C)cn1	-	-	-	-	.
Cc1c(C(=O)N2CCc3ccccc3C2)oc2ccc(S(=O)(=O)N3CC(C)CC(C)C3)cc12 (stereo not drawn)	-	-	52.5	-	-
COc1ccc(Cl)cc1NC(=O)CN(C)C(=O)c1cc2c(s1)CCC(C)C2 (stereo not drawn)	-	-	-	-	.
COc1ccccc1-c1c(C)oc2c(CN3CCCCC3C)c(O)ccc2c1=O (stereo not drawn)	-	-	-	-	.
CN(C1CCCCC1)S(=O)(=O)c1ccc(SCC(=O)C(C)(C)C)nc1	-	-	53.8	-	-
CCN(CC)S(=O)(=O)c1ccc(N2CCCC2)c(NC(=O)CN2C(=O)NC3(CCCC3)C2=O)c1	-	-	-	-	.
COc1ccc(C(=O)Nc2nc3c(s2)CCCC3)cc1S(=O)(=O)N1CCCc2ccccc21	-	-	63.0	-	-
COC(=O)c1sc2ccccc2c1NC(=O)c1ccc(S(=O)(=O)N2CCCCC2)cc1	-	-	62.4	-	-
O=C(CSc1nnc(-c2ccccn2)n1Cc1ccco1)c1ccc(-c2ccccc2)cc1	-	-	51	-	-
Cc1ccc(CN(C)C(=O)c2ccc(S(=O)(=O)N(C)c3ccccc3)cc2)o1	-	-	-	-	.
CC(=O)c1ccc(S(=O)(=O)NCCC(=O)OCC(=O)N2CCCC2=O)cc1	-	-	-	-	.
O=C(CN1C(=O)c2cccc([N+](=O)[O-])c2C1=O)N1CCc2ccccc2C1	-	-	58.9	-	65.0
COc1ccc(OC)c(/C=C2\N=C(c3ccccc3)OC2=O)c1	-	-	61	-	-
Cc1ccc(/C=C/c2ccc(=O)n(Cc3ccc(F)cc3)n2)cc1	-	-	50.4	-	39.5
Cc1cccc(C)c1N1CCN(c2nc(N(C)C)oc(=O)c2C#N)CC1	-	-	56.2	-	-
CC(=O)c1cccc(OC(=O)Oc2cccc(C(C)=O)c2)c1	-	-	50	-	69
O=[N+]([O-])c1cccc(NC(=S)N2CCc3ccccc3C2)c1	-	-	51	-	23
CCC(C)(C)NC(=O)CN(C(=O)CNS(=O)(=O)c1ccc(F)cc1)c1ccc2c(c1)OCCO2	-	-	-	-	.
CSc1nnc(NC(=O)c2nc(S(=O)(=O)Cc3cccc(C)c3)ncc2Cl)s1	-	-	-	-	.
O=c1[nH]c(C2CCCN(S(=O)(=O)c3cccc(Cl)c3)C2)nc2c1nnn2Cc1ccc2c(c1)OCCO2 (stereo not drawn)	-	-	54	-	-
COc1ccccc1NS(=O)(=O)c1cc(NC(=O)/C=C/c2cccs2)ccc1N1CCOCC1	-	-	82.1	-	-
Cc1cc(=O)oc2cc(OCc3ccc(S(=O)(=O)N4CCOCC4)cc3)ccc12	-	-	67	-	-
CCS(=O)(=O)c1ncc(Cl)c(C(=O)Nc2ccc(C)cc2)n1	-	-	-	-	.
CC(C)COC(=O)N(C)C[C@@H]1OCc2cnnn2CCCC(=O)N([C@H](C)CO)C[C@@H]1C	-	-	-	-	.
Cc1cc(C)c(Cn2cnc(-c3ccc([N+](=O)[O-])cc3)c2)c(C)c1	-	-	53.8	-	52.8
O=C(Nc1ccccc1)Nc1ccc2c(c1)CCC2	-	-	-	-	.
O=C(Nc1ccc(Br)cc1)c1cccc(-n2cnnn2)c1	-	-	52	-	31
COc1ccc(C(=O)NCC(=O)OCc2ccc([N+](=O)[O-])cc2)cc1	-	-	51.8	-	-
CCN(CC)S(=O)(=O)c1ccc(C(=O)NNc2nc(-c3ccccc3)c3cc(Br)ccc3n2)cc1	-	-	67.6	-	-
